Consider 1 molecule from ChEMBL document CHEMBL4428115, “Molecular docking studies, biological and toxicity evaluation of dihydroisoquinoline derivatives as potential anticancer agents” (Bioorg Med Chem, 2016).

Data set [1] in a line: Selectivity index, ratio of IC50 for mouse BALB/3T3 cells to IC50 for human LoVo cells. The format is toxicity. As to conditions: BALB/3T3 cells versus LoVo cells, read-out: Ratio IC50.
Data set [2] can be described thus: Toxicity in New Zealand albino rabbit assessed as acute skin irritation/corrosion at 0.5 g topically applied to shaved skin for 4 hrs measured 1 to 72 hrs post dose. The arrangement: species or system Oryctolagus cuniculus. The conditions noted are these: in vivo, topical_or_ocular. The method in brief: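 Test item applied under a protective band for 4 h to one rabbit first, then to two more animals to confirm or exclude irritation. Treated skin scored at 1, 24, 48 and 72 h after exposure, with daily morbidity and mortality checks. Animals euthanized after the observation period.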

A short description of data set [3]: Selectivity index, ratio of IC50 for mouse BALB/3T3 cells to IC50 for human DU145 cells.
Data set [4] has as its system HL-60. In words: Induction of autophagy in human HL60 cells assessed as accumulation of LC3b-2 at 1 ug/ml after 72 hrs by Western-blot analysis. The format is functional, cell-based. The procedure, abridged:
(§1)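 HL-60 (2 × 10^5 cells/mL) treated 72 h at 1 µg/mL with DMSO control, then lysed in RIPA buffer with protease/phosphatase inhibitors. 100 µg protein resolved on 4–20% gels and transferred to nitrocellulose. Probed with rabbit primary antibody, fluorescein-linked anti-rabbit secondary, then anti-fluorescein–alkaline phosphatase with ECF substrate; fluorescence scanned. Densitometry normalized to actin, reported as fold change versus control.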

The next data set deals with LoVo. In words: Potency index, ratio of bestatin IC50 to compound IC50 for human LoVo cells. It is filed as functional.
A short description of data set [5]: Toxicity in Dunkin-Hartley guinea pig assessed as mild skin sensitization incidents at 1 % administered intradermally followed by 50% topical application in the sites of intradermal injection for 24 to 72 hrs followed by 50 % of compound challenge. The arrangement: species or system Cavia porcellus. The conditions noted are these: in vivo. The procedure, abridged: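 Maximization-type test: 11 treated and 6 sham control guinea pigs. Induction was an intradermal 1% suspension in peanut oil with Freund's Complete Adjuvant, then 50% topical at the injection sites, after 10% sodium lauryl sulfate pretreatment. Challenge was 50% in peanut oil on the right flank, vehicle on the left. Skin was scored at 24, 48 and 72 h.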

Data set [6] is described as follows: Selectivity index, ratio of IC50 for mouse BALB/3T3 cells to IC50 for human Raji cells. It is filed as toxicity. As to conditions: BALB/3T3 cells versus Raji cells, read-out: Ratio IC50.
Data set [7] relates to HL-60. In words: Antiproliferative activity against human HL60 cells after 72 hrs by MTT assay. It is filed as functional, cell-based. As to conditions: HL-60, 72 h. The procedure, abridged:
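Leukemia cells seeded at 1 × 10^4 per well 24 h before adding compounds (0.01–1000 µg/mL from DMSO stock), exposed 72 h. MTT (5 mg/mL stock) added for 4 h, then DMF/SDS lysis mixture; absorbance at 570 nm read after 24 h. Triplicates per experiment, 3–5 repeats; IC50 calculated per experiment, reported as mean ± SD.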
A general note: Tetrazolium assays rely on reduction of a dye to a coloured formazan, in cell work by metabolically active cells.

Data set [8] can be described thus: Selectivity index, ratio of IC50 for mouse BALB/3T3 cells to IC50 for human MCF7 cells. The format is toxicity. The conditions noted are these: BALB/3T3 cells versus MCF7 cells, read-out: Ratio IC50. The procedure, abridged:
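Selectivity index is the BALB/3T3 IC50 divided by the MCF-7 IC50. Both adherent lines were plated at 1 × 10^4 per well, dosed 24 h later with 0.01–1000 µg/mL (diluted from 20 mg/mL DMSO stock) for 72 h, then fixed with cold TCA and stained with SRB, reading at 540 nm. Triplicate wells; 3–5 repeat experiments.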

The test system of a further data set is DU-145. In words: Antiproliferative activity against human DU145 cells. It is filed as functional, cell-based.
Data set [9] can be described thus: Selectivity index, ratio of IC50 for mouse BALB/3T3 cells to IC50 for human CCRF-CEM cells. The format is toxicity. The conditions noted are these: BALB/3T3 cells versus CCRF-CEM cells, read-out: Ratio IC50.
Data set [10] in a line: Selectivity index, ratio of IC50 for mouse BALB/3T3 cells to IC50 for human HL60/MX2 cells. As to conditions: BALB/3T3 cells versus HL60/MX2 cells, read-out: Ratio IC50. It is filed as toxicity. The method in brief: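 Ratio of the BALB/3T3 IC50 to the HL-60 or HL-60/MX2 IC50. Cells were plated at 1 × 10^4 per well 24 h before dosing and exposed for 72 h to 0.01–1000 µg/mL from DMSO stock. BALB/3T3 was read by SRB (TCA fix, 540 nm) and the leukemia lines by MTT (4 h, SDS/DMF lysis, 570 nm). Triplicates; 3–5 experiments.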

A short description of data set [11]: Acute toxicity in New Zealand albino rabbit assessed as conjunctiva at 0.068 g applied to conjunctival sac of eye measured 1 to 72 hrs post dose. The conditions noted are these: in vivo, topical_or_ocular. The arrangement: species or system Oryctolagus cuniculus.
Data set [12] relates to HL-60. As to the kind of experiment: Effect on Bcl-2 expression in human HL60 cells at 1 ug/ml after 72 hrs by Western-blot analysis. It is filed as functional, cell-based. The procedure, abridged: as §1
The next data set has as its system HT-29. In words: Antiproliferative activity against human HT-29 cells at 290 uM. It is filed as functional, cell-based.
For the next data set, the system named is Raji. In words: Antiproliferative activity against human Raji cells. It is filed as functional, cell-based.
The nature of data set [13]: Selectivity index, ratio of IC50 for human MCF10 cells to IC50 for human HL60 cells. It is filed as toxicity. The conditions noted are these: MCF10 cells versus HL60 cells, read-out: Ratio IC50. The procedure, abridged:
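Selectivity index is the ratio of the IC50 for the normal line to the IC50 for the cancer line. Both IC50 values come from 72 h antiproliferative assays: SRB for adherent cells, MTT for HL-60.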

In another data set the test system is BALB/3T3. As to the kind of experiment: Antiproliferative activity against mouse BALB/3T3 cells after 72 hrs by SRB assay. As to conditions: BALB/3T3, 72 h. It is filed as cell-based. The method in brief:
(§2)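 Adherent cells plated at 1 × 10^4 per well 24 h before treatment, then exposed 72 h to compounds diluted from 20 mg/mL DMSO stock (0.01–1000 µg/mL). Fixed in cold 50% TCA at 4°C for 1 h, stained with 0.4% sulforhodamine B, bound dye extracted with 10 mM Tris, OD at 540 nm. Triplicates, 3–5 experiments; IC50 per experiment, mean ± SD.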
On the technique in general: Sulforhodamine B stains cellular protein and so reports cell mass.

A further data set relates to Jurkat. In words: Antiproliferative activity against human Jurkat cells. It is filed as functional, cell-based.
Data set [14] can be described thus: Selectivity index, ratio of IC50 for mouse BALB/3T3 cells to IC50 for human CEM/C2 cells. The conditions noted are these: BALB/3T3 cells versus CEM/C2 cells, read-out: Ratio IC50. It is filed as toxicity.
Data set [15] is described as follows: Acute toxicity in Balbc/cmdb mouse assessed as clinical signs at 2000 mg/kg, po administered as single dose in second stage of experiment measured immediately post dose. The format is organism-based. As to conditions: in vivo. The method in brief: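 Acute toxic class method per OECD Guideline 423 / EU Method B.1 tris, run in three stages of three female Balbc/cmdb mice each. Fasted about 3 h, then given a single dose by metal stomach tube in DMSO at 0.5 mL/100 g bw. Stage doses were 300, 2000, then 2000 mg/kg bw. General and detailed clinical observations daily for 14 days; body weights recorded.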

Data set [16] has as its system HL-60. In words: Increase in caspase 3/7 activation in human HL60 cells using Ac-DEVD-ACC as substrate at 3 ug/ml after 24 hrs by fluorescence assay relative to control. The format is functional, cell-based. The procedure, abridged: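 HL-60 exposed 24 h to 3 µg/mL (DMSO control), lysed at 1.2 × 10^6 cells/mL in HEPES/sucrose/Triton lysis buffer pH 7.3 for 30 min at 4°C. Lysate added to DTT-containing reaction buffer with Ac-DEVD-ACC at 10 µM final (ex 360/em 460 nm). Fluorescence recorded 90 min at 37°C, normalized to Lowry protein, and expressed relative to untreated control; three experiments.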

For the next data set, the system named is MCF10. As to the kind of experiment: Antiproliferative activity against human MCF10 cells after 72 hrs by SRB assay. The format is cell-based. As to conditions: MCF10, 72 h. The procedure, abridged: as §2

Activity calls are given as the source filed them. The calls are words filed in the database; no cut-off is given here.

One may read the IC50 as the point on the concentration scale where inhibition reaches its midpoint. A low value points to inhibition by little substance. Consider `CCOC(=O)C1(C(=O)OCC)Cc2cc(OCc3ccccc3)cc(OCc3ccccc3)c2C=N1`, for which the selectivity ratio in data set [1] is 32.6; in [6], 59.8; in data set [8], 3.7; in [9], 51.3; in [10] it was 7; in [13], 4 to 8. Also, the selectivity ratio in data set [14] came to 89.7. Besides, the Activity result in data set [2] is “Non-Toxic”; in data set [5], 18.2%; in data set [11], “Non-Toxic”; in data set [15], “Toxic”. In addition, the “Ratio IC50” value in data set [3] amounted to 4.8; with LoVo, 212. The result in the data set with HL-60 [4] and with HL-60 [12] was inactive. The IC50 amounted to 6.2 µM with HL-60 [7]; 7.5 µM in the data set on DU-145; 0.6 µM in the data set with Raji; 35.9 µM with BALB/3T3; 14.4 µM in the data set on Jurkat; 40.2 µM in the data set with MCF10. In addition, the “growth inhibition (GI)” value in the data set on HT-29 was “inactive”. The outcome in the data set on HL-60 [16] was Active.
